# In the library only some 2% were active in any assay of this set; here they are far more common.
# Arr AP2 block: inhibitors of beta-arrestin/AP2 binding, primary screen, biochemical, GPCR trafficking, flow cytometry. FITC-arrestin peptide / GST-AP2 beads; AP2 beta2 appendage carries R879A mutation. inhibition, % at 10 µM. 340,000 compounds, 0.31% hits;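 active = inhibition above a set limit, near 3 SD of compounds lacking own fluorescence, cut at about 54% in these data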;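 also: plate controls were DMSO wells for no effect and 5 µM unlabelled arrestin peptide for full effect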
#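 System: GST-AP2 R879A glutathione beads; medium: PBS, Tween 20 0.05%, BSA 0.1%; reagent: fluorescein-tagged arrestin peptide at 50 nM final; schedule: pre-incubation 12 min, peptide binding 1 h, room temperature; detection: flow cytometry, FL1 (488/535 nm); read-out: inhibition as reduced fluorescein signal on beads, percent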
# Lipid droplet: inhibitors of hepatocyte lipid droplet formation, primary screen, imaging, high-throughput imaging, BODIPY stain | AML12 mouse hepatocytes, oleate lipid droplets | inhibition, % at 6.5 µM | 240,000 compounds, 0.4% hits | AID 1656, 2009;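 active = lipid droplet intensity inhibited by at least 50%, with more than 500 cells counted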
#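 material = mouse AML12 hepatocyte cell line, fixed after treatment | also added = 100 µM oleic acid challenge | doses = compound at 6.5 µM only | schedule = overnight exposure | technique = Image-based BODIPY and DAPI two-channel analysis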
# NTR1 ag: agonists of human NTR1, primary screen, imaging, U2OS cells, beta-arrestin-GFP, high content. Neurotensin receptor type 1 (Homo sapiens), P30989. NTR1-U2OS beta-arrestin-GFP spot imaging, agonist mode. activation, % at 20 µM. 330,000 compounds, 0.17% hits. AID 493036, 2011;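 active = activation at or above 40% of the spot to cytoplasm intensity ratio, with at least 20 cells analyzed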;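 also: 0% = DMSO without peptide and 100% = 100 nM NTR1 peptide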
# Target sequence (P30989 whole entry, looked up): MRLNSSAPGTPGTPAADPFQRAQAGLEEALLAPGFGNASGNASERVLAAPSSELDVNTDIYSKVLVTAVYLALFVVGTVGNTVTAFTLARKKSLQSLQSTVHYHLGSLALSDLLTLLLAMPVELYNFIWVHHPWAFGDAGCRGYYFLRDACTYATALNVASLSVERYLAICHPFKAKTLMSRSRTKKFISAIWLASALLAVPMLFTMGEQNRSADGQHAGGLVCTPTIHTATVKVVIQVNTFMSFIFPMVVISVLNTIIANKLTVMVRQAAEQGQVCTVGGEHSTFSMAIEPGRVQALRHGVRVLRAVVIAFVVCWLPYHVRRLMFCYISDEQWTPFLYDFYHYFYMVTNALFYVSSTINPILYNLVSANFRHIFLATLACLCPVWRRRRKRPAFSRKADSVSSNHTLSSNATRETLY
# Beta2AR agonist: beta2AR agonists driving receptor internalization, primary screen, cell-based, FAP fluorogen, flow cytometry | Beta-2 adrenergic receptor (Homo sapiens), P07550 | Am2.2-beta2AR cells | response, % (concentration not given with the values) | 340,000 compounds, 0.43% hits | AID 504454, 2011;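 active = response above a set limit, near 3 SD of response in nonfluorescent compounds, cut at about 42% in these data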
# TAG inh: inhibitors of triacylglycerol accumulation, primary screen, cell-based, uHTS, fluorescence, H9c2 | AID 651582, 2012 | inhibition, % at 12.5 µM | 230,000 compounds, 0.66% hits | H9c2 cells, Nile Red lipid (TAG) fluorescence; cells loaded with 200 µM oleic acid;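 active = pattern-corrected inhibition of lipid staining of at least 50% with the nuclear-stain viability signal not falling by more than 50%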;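 also: 0% = DMSO wells and 100% = triacsin C control wells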
# GRK2 inh: compounds blocking aptamer binding on GRK2 – biochemical, human GRK2, bead flow cytometry, HTS, primary screen; Beta-adrenergic receptor kinase 1 (Homo sapiens), P25098; FAM-aptamer displacement from GRK2; inhibition of aptamer binding, % at 10 µM; 330,000 compounds, 0.59% hits; AID 488847, 2010;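 active = inhibition of aptamer binding above 40%, roughly 3 SD of noise, on plates passing a quality check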;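 also: median bead fluorescence of bound FAM aptamer so fluorescent compounds give negative values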
# Hep lipid conf: hepatocyte lipid droplet accumulation inhibitors, confirmation, imaging, AML12 mouse hepatocytes, single concentration, high-content; shares compounds with Lipid droplet; 870 compounds, 65% hits; BODIPY lipid droplet imaging; droplets induced with 100 µM oleic acid; AID 463183, 2010; inhibition, % at 5.2 µM;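 active = inhibition of lipid droplet metric at least 50%, with more than 300 cells in each of four replicates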;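 also: plate controls were DMSO with oleic acid for no effect and 5 µM Triacsin-C for full effect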
# AML12 tox img: AML12 hepatocyte cytotoxicity, counter-screen for hepatic lipid droplet formation project, imaging, DAPI nuclear morphology imaging. AML12 mouse hepatocytes; hits give high values; cells fed 100 µM oleate overnight. 870 compounds, 3% hits. shares compounds with Lipid droplet. z-score at 5 µM; in the data active = z-score above about 6.3;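 also: compound exposure lasted overnight at 37 °C before fixation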
# AML12 tox conf: AML12 hepatocyte cytotoxicity, confirmation, cytotoxicity control for hepatic lipid droplet formation project, cell-based, single concentration; shares compounds with Lipid droplet; AML12 mouse hepatocyte viability, ATP luminescence; cells loaded with 100 µM oleic acid; cytotoxicity, % at 50 µM; 530 tested, under 10 active; AID 463219, 2010;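 active = cytotoxicity above 50% in each of four replicates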;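 also: compound exposure lasted overnight at 37 °C before the ATP read; 0% = DMSO-treated cells and 100% = wells with no cells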
# GRK2 inh confirm: GRK2 aptamer-displacing inhibitors, retest, confirmation, biochemical, cherry pick 1, bead flow cytometry. 2,000 compounds, 4% hits. aptamer displacement, % at 10 µM. bead-bound GRK2, FAM-aptamer displacement. shares compounds with GRK2 inh. AID 504451, 2011;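 active = aptamer displacement above 40%, near three times the noise of non-fluorescent compounds, on plates passing quality checks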;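 also: negative values mostly reflect intrinsic compound fluorescence rather than true enhancement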
# Aptamer quench SP: counter-screen for GRK2 aptamer inhibitors: fluorescent aptamer quenchers | shares compounds with GRK2 inh | Carboxyfluorescein RNA aptamer on beads, flow cytometry quenching; hits give low values | fluorescence response (% of DMSO), % at 10 µM | 2,000 tested, under 10 active;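 active = compounds that quench the bead-bound fluorescent RNA probe, cutting fluorescence to under half of the solvent control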;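 also: counterscreen run without GRK2 so only probe quenching by compound is measured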
# TAG conf: triacylglycerol accumulation inhibitors, retest, confirmation, cell-based, single concentration, Nile Red fluorescence, H9c2. 990 compounds, 71% hits. H9c2 lipid accumulation; cells loaded with 200 µM oleic acid. AID 651629, 2012. inhibition, % at 12.5 µM. shares compounds with TAG inh;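 active = mean inhibition across replicates of 40% or more; inactive = mean inhibition below 40%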;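 also: plate controls were DMSO only wells for no effect and Triacsin C treated wells for full effect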
# * = called active by the depositor; / = no result given.
SMILES,Arr AP2 block,Lipid droplet,NTR1 ag,Beta2AR agonist,TAG inh,GRK2 inh,Hep lipid conf,AML12 tox img,TAG conf,others
CN(CC(=O)Nc1ccccc1Br)C(=O)c1sccc1-c1ccccc1,11,/,7,-1,-16,0,/,/,/,
CC1Cc2cc(S(=O)(=O)NCCC(=O)N(C)Cc3ccccc3)ccc2N1C(=O)C1CC1 (configuration not stated),-1,61*,0,-17,/,0,67*,-0.84,/,AML12 tox conf=21
Cn1c(N)c(C(=O)COC(=O)CCCN2C(=O)c3ccccc3C2=O)c(=O)n(C)c1=O,22,4,4,5,-89,93*,/,/,/,GRK2 inh confirm=1;Aptamer quench SP=99
O=[N+]([O-])c1ccc(N2CCN(c3cccc(Cl)c3)CC2)nc1,20,24,-1,2,/,11,/,/,/,GRK2 inh confirm=5;Aptamer quench SP=115
CCOc1ccc(CCNC(=O)c2cc3sc(Cl)cc3n2C)cc1OCC,14,89*,-4,4,60*,1,107*,0.67,41*,AML12 tox conf=4
O=C(CSc1nnc(-c2ccccc2Cl)o1)N1CCCC1,27,9,0,-3,/,1,/,/,/,
O=C(OCn1ncc(Br)c(Br)c1=O)c1c(F)cccc1F,/,-12,/,/,/,2,/,/,/,
Cc1ccc(CSc2nnc(SCC(=O)N/N=C/C=C/c3ccccc3[N+](=O)[O-])s2)cc1,4,0,2,9,-12,0,/,/,/,
Cc1cn(C2OC(COC(=O)c3ccccc3)C(O)C2O)c(=O)[nH]c1=O (configuration not stated),17,9,0,-4,/,0,/,/,/,
COc1ccc(C(=O)NCC(=O)OCC(=O)NC2CCCCCC2)cc1,17,/,-1,3,-9,23,/,/,/,
O=C(Nc1ccc([N+](=O)[O-])cn1)c1cc(-c2cccc(Cl)c2)nc2ccccc12,42,68*,2,5,68*,0,38,0.22,52*,
CC(=O)Nc1ccc(C=NNc2ccc([N+](=O)[O-])cn2)cc1,5,/,/,-4,-6,/,/,/,/,
CCOc1ccc(NS(=O)(=O)c2ccc(C(=O)NCCCN3CCCC3=O)cc2)cc1,-9,2,0,3,8,0,/,/,/,
COC(=O)c1cc(-c2ccccc2)c2c(=O)n(C)c(=O)n(C)c2n1,/,16,/,/,/,/,/,/,/,
CC(C)C[C@H]1C(=O)N2CCC[C@H]2[C@]2(O)O[C@](NC(=O)[C@@H]3C=C4c5cccc6[nH]c(Br)c(c56)CC4N(C)C3)(C(C)C)C(=O)N12 (some centres not stated),-5,54*,5,11,62*,0,39,-1.6,92*,AML12 tox conf=2
Cc1ccc(CNC(=O)c2ccc(N3CCC4(CC3)CC(c3ccccc3)=NO4)c(NC(=O)c3ccc(Br)cc3)c2)cc1,1,73*,-6,-5,55*,0,104*,0.66,56*,AML12 tox conf=-1
CCCCCC(/C=N/Nc1ccc(S(=O)(=O)N2CCOCC2)cc1[N+](=O)[O-])=C\c1ccccc1,24,61*,3,-1,59*,6,35,-0.65,63*,
Cc1cccc(C(=O)O/N=C(\N)c2ccc(Cl)cc2)c1,39,/,0,3,/,11,/,/,/,GRK2 inh confirm=-2;Aptamer quench SP=100
NS(=O)(=O)c1ccc(NC(=S)N2CCC(O)CC2)cc1,3,-10,-1,9,-6,91*,/,/,/,GRK2 inh confirm=2;Aptamer quench SP=99
COc1ccccc1Nc1nnc(SCC(=O)Nc2nc(-c3ccc(F)cc3)cs2)s1,-9,68*,0,11,51*,0,45,0.44,57*,
CC(=O)Nc1ccnn1C1CCN(C(=O)c2cccc(C)c2C)CC1,6,-3,0,-3,/,3,/,/,/,
COc1ccc(C(C(=O)NC(C)(C)C)N(Cc2ccco2)C(=O)CCC(=O)Nc2cc(C)on2)cc1 (configuration not stated),-5,52*,0,1,56*,1,69*,-0.5,46*,AML12 tox conf=10
CCC(C)(C)C1CCC2(CC1)NC(=O)N(CC(=O)N(C)CCOc1ccc(Cl)cc1)C2=O (configuration not stated),-11,/,6,5,26,/,/,/,/,
Cc1ccccc1C(=O)NC(=S)NCC(=O)c1ccccc1,-6,/,3,-2,-32,1,/,/,/,
CCOc1ccc(CCNC(=O)COC(=O)/C=C/c2ccc(C)o2)cc1OCC,4,59*,1,-3,43,22,91*,-0.68,/,AML12 tox conf=10
CCOc1ccc(C(C)NC(=O)Cc2ccccc2F)cc1OCC (configuration not stated),-10,50*,1,1,18,68*,93*,0.4,/,AML12 tox conf=10;GRK2 inh confirm=0;Aptamer quench SP=100
Clc1cccc(Nc2nc(-c3ccncc3)cs2)c1,-14,91*,17,1,81*,2,58,17*,59*,
O=C(NCCc1ccccc1)c1oc2ccccc2c1COc1ccccc1,-3,64*,/,0,/,69*,87*,-0.082,/,AML12 tox conf=-9;GRK2 inh confirm=-4;Aptamer quench SP=98
NC(=O)CSc1nnc(-c2ccc(S(=O)(=O)N3CCCC3)cc2)o1,-9,2,0,-2,/,45*,/,/,/,GRK2 inh confirm=-1;Aptamer quench SP=81
